Assay results published in ChEMBL document CHEMBL3525957, “Stereospecific metabolism of itraconazole by CYP3A4: dioxolane ring scission of azole antifungals” (Drug Metab Dispos, 2012).
One block for each compound: values may come before it.

Tests used:
Cytochrome P450 3A4 [1] = molecular target: T1, Cytochrome P450 3A4 (Homo sapiens, UniProt P08684); assay: Drug metabolism of the compound assessed as CYP3A4 (unknown origin)-mediated 1-(2,4-dichlorophenyl)-2-(1H-1,2,4-triazol-1-yl)ethanone formation by LC/MS/MS analysis; format: ADME
How it was run: (§1)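 kcat for M2 formation: trans isomers at 500 nM with CYP3A4 Supersomes (1 pmol) in KPi buffer. 5-min preincubation at 37°C, then NADPH (1 mM final) and 1-min reaction. M2 by LC-MS/MS, m/z 256.0>158.8, ITZ-d5 internal standard, standard curve 0.039–30 nM. kcat = product/time/pmol CYP3A4.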

Cytochrome P450 3A4 [2] = molecular target: T1, Cytochrome P450 3A4; assay: Drug metabolism of the compound assessed as CYP3A4 (unknown origin)-mediated 1-sec-butyl-4-(4-(4-(4-(3-hydroxy-2-oxopropoxy)phenyl)piperazin-1-yl)phenyl)-1H-1,2,4-triazol-5(4H)-one by LC/MS/MS analysis; format: ADME
Cytochrome P450 3A4 [3] = molecular target: T1, Cytochrome P450 3A4; assay: Drug metabolism of the compound assessed as CYP3A4 (unknown origin)-mediated 3-(4-(4-(4-(1-sec-butyl-5-oxo-1H-1,2,4-triazol-4(5H)-yl)phenyl)piperazin-1-yl)phenoxy)-2-hydroxypropanal by LC/MS/MS analysis; format: ADME
Cytochrome P450 3A4 [4] = molecular target: T1, Cytochrome P450 3A4; assay: Drug metabolism of the compound assessed as CYP3A4 (unknown origin) coexpressing P450 reductase and cytochrome-b5-mediated 1-sec-butyl-4-(4-(4-(4-(3-hydroxy-2-oxopropoxy)phenyl)piperazin-1-yl)phenyl)-1H-1,2,4-triazol-5(4H)-one after 5 mins by LC/MS/MS analysis in presence of NADPH; format: ADME
Cytochrome P450 3A4 [5] = molecular target: T1, Cytochrome P450 3A4; assay: Drug metabolism of the compound assessed as CYP3A4 (unknown origin) coexpressing P450 reductase and cytochrome-b5-mediated 3-(4-(4-(4-(1-sec-butyl-5-oxo-1H-1,2,4-triazol-4(5H)-yl)phenyl)piperazin-1-yl)phenoxy)-2-hydroxypropanal after 5 mins by LC/MS/MS analysis in presence of NADPH; format: ADME
Cytochrome P450 3A4 [6] = molecular target: T1, Cytochrome P450 3A4; assay: Drug metabolism of the compound assessed as purified CYP3A4 (unknown origin)-mediated 1-sec-butyl-4-(4-(4-(4-(3-hydroxy-2-oxopropoxy)phenyl)piperazin-1-yl)phenyl)-1H-1,2,4-triazol-5(4H)-one by LC/MS/MS analysis in presence of NADPH; format: ADME
Cytochrome P450 3A4 [7] = molecular target: T1, Cytochrome P450 3A4; assay: Drug metabolism of the compound assessed as purified CYP3A4 (unknown origin)-mediated 3-(4-(4-(4-(1-sec-butyl-5-oxo-1H-1,2,4-triazol-4(5H)-yl)phenyl)piperazin-1-yl)phenoxy)-2-hydroxypropanal by LC/MS/MS analysis in presence of NADPH; format: ADME
Cytochrome P450 3A4 [8] = molecular target: T1, Cytochrome P450 3A4; assay: Drug metabolism of the compound assessed as CYP3A4 (unknown origin) coexpressing P450 reductase and cytochrome-b5-mediated 1-sec-butyl-4-(4-(4-(4-(2,3-dihydroxypropoxy)phenyl)piperazin-1-yl)phenyl)-1H-1,2,4-triazol-5(4H)-one formation after 3 mins by LC/MS/MS analysis; format: ADME; conditions: 0.05 h
Cytochrome P450 3A4 [9] = molecular target: T1, Cytochrome P450 3A4; assay: Drug metabolism of the compound assessed as reconstituted CYP3A4 (unknown origin)-mediated 1-(2,4-dichlorophenyl)-2-(1H-1,2,4-triazol-1-yl)ethanone formation at 500 nM after 5 mins by LC/MS analysis in presence of NADPH; format: ADME; conditions: 0.5 µM
Cytochrome P450 3A4 [10] = molecular target: T1, Cytochrome P450 3A4; assay: Drug metabolism of the compound assessed as CYP3A4 (unknown origin) coexpressing P450 reductase and cytochrome-b5-mediated 1-(2,4-dichlorophenyl)-2-(1H-1,2,4-triazol-1-yl)ethanone formation at 500 nM after 5 mins by LC/MS analysis in presence of NADPH; format: ADME; conditions: 0.5 µM
Cytochrome P450 3A4 [11] = molecular target: T1, Cytochrome P450 3A4; assay: Drug metabolism of the compound assessed as CYP3A4 (unknown origin) coexpressing P450 reductase and cytochrome-b5-mediated 1-(2,4-dichlorophenyl)-2-(1H-1,2,4-triazol-1-yl)ethanone formation by LC/MS/MS analysis; format: ADME; how it was run: as §1
Cytochrome P450 3A4 [12] = molecular target: T1, Cytochrome P450 3A4; assay: Drug level of the compound assessed as CYP3A4 (unknown origin) coexpressing P450 reductase and cytochrome-b5-mediated metabolite formation treated with trans-ITZ by LC/MS/MS analysis; format: ADME
Cytochrome P450 3A4 [13] = molecular target: T1, Cytochrome P450 3A4; assay: Drug level of the compound assessed as CYP3A4 (unknown origin)-mediated metabolite formation treated with cis-ITZ by LC/MS/MS analysis; format: ADME
How it was run: (§2)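 Substrate incubated with CYP3A4 Supersomes (100 pmol) in KPi buffer at 37°C for 1 h, with and without NADPH, plus a no-enzyme control. Products by LC/Q-TOF MS, positive ESI, m/z 100–1500, cone 35 V, low-energy (6 eV) and ramped high-energy modes.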

Cytochrome P450 3A4 [14] = molecular target: T1, Cytochrome P450 3A4; assay: Drug level of the compound assessed as CYP3A4 (unknown origin)-mediated metabolite formation treated with 3'-OH-ITZ by LC/MS/MS analysis; format: ADME; how it was run: as §2
Cytochrome P450 3A4 [15] = molecular target: T1, Cytochrome P450 3A4; assay: Drug level of the compound assessed as CYP3A4 (unknown origin)-mediated metabolite formation treated with keto-ITZ by LC/MS/MS analysis; format: ADME; how it was run: as §2
Cytochrome P450 3A4 [16] = molecular target: T1, Cytochrome P450 3A4; assay: Drug level of the compound assessed as CYP3A4 (unknown origin)-mediated metabolite formation treated with N-desalkyl-ITZ by LC/MS/MS analysis; format: ADME; how it was run: as §2
[17] = Drug metabolism in human assessed as 1-(2,4-dichlorophenyl)-2-(1H-1,2,4-triazol-1-yl)ethanone level in urine at 400 mg, po after 24 hrs by MS/MS analysis; format: ADME, organism-based; conditions: in vivo
How it was run: (§3)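 Six subjects (5 male, 1 female) received itraconazole 400 mg orally. Urine collected 24 h before dosing, 0–12 and 12–24 h after, then 24–48, 72–96 and 120–144 h, with volume recorded. 5 ml urine extracted with ethyl acetate. M2 measured by MS/MS at transition m/z 256>158.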

[18] = Drug metabolism in human assessed as 1-(2,4-dichlorophenyl)-2-(1H-1,2,4-triazol-1-yl)ethanone level in urine at 400 mg, po measured on day 2 by MS/MS analysis; format: ADME, organism-based; conditions: in vivo; how it was run: as §3
[19] = Drug metabolism in human assessed as 1-(2,4-dichlorophenyl)-2-(1H-1,2,4-triazol-1-yl)ethanone level in urine at 400 mg, po measured on day 4 by MS/MS analysis; format: ADME, organism-based; conditions: in vivo; how it was run: as §3
[20] = Drug metabolism in human assessed as 1-(2,4-dichlorophenyl)-2-(1H-1,2,4-triazol-1-yl)ethanone level in urine at 400 mg, po measured on day 7 by MS/MS analysis; format: ADME, organism-based; conditions: in vivo; how it was run: as §3
CYP3A4 = CYP3A4 (Homo sapiens, UniProt P08684); assay: Inhibition of CYP3A4 in human liver microsomes using midazolam as substrates at 15 uM after 5 mins by LC/MS analysis in presence of NADPH; format: ADME; conditions: probe midazolam
Cytochrome P450 3A4 [21] = molecular target: T1, Cytochrome P450 3A4; assay: Inhibition of CYP3A4 in human liver microsomes using midazolam as substrates after 5 mins by LC/MS analysis in presence of NADPH; format: ADME
How it was run: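 Pooled HLM (0.025 mg/ml, CYP3A5*3/*3) with midazolam 1 μM in KPi. Inhibitor range 5–1000 nM for trans isomers. 5-min preincubation at 37°C, then NADPH 1 mM final, run for 2 min. Stopped with ethyl acetate, d4-1'-OH-MDZ added as internal standard. IC50 from fit of remaining-activity equation.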

Cytochrome P450 3A4 [22] = molecular target: T1, Cytochrome P450 3A4; assay: Binding affinity to purified CYP3A4 (unknown origin) coexpressing P450 reductase and cytochrome-b5 by UV-Vis spectrophotometry; format: ADME; conditions: read-out: Ks
Cytochrome P450 3A4 [23] = molecular target: T1, Cytochrome P450 3A4; assay: Drug metabolism of the compound assessed as CYP3A4 (unknown origin) coexpressing P450 reductase and cytochrome-b5-mediated 1-sec-butyl-4-(4-(4-(4-(2,3-dihydroxypropoxy)phenyl)piperazin-1-yl)phenyl)-1H-1,2,4-triazol-5(4H)-one formation after 1 hr by LC/MS/MS analysis; format: ADME
Cytochrome P450 3A4 [24] = molecular target: T1, Cytochrome P450 3A4; assay: Drug level of the compound assessed as CYP3A4 (unknown origin) coexpressing P450 reductase and cytochrome-b5-mediated metabolite formation treated with trans-(2S,4S,2'S)-ITZ by LC/MS/MS analysis; format: ADME
Cytochrome P450 3A4 [25] = molecular target: T1, Cytochrome P450 3A4; assay: Drug level of the compound assessed as purified CYP3A4 (unknown origin)-mediated metabolite formation treated with trans-(2S,4S,2'S)-ITZ by LC/MS/MS analysis; format: ADME

T1 sequence (P08684 whole entry): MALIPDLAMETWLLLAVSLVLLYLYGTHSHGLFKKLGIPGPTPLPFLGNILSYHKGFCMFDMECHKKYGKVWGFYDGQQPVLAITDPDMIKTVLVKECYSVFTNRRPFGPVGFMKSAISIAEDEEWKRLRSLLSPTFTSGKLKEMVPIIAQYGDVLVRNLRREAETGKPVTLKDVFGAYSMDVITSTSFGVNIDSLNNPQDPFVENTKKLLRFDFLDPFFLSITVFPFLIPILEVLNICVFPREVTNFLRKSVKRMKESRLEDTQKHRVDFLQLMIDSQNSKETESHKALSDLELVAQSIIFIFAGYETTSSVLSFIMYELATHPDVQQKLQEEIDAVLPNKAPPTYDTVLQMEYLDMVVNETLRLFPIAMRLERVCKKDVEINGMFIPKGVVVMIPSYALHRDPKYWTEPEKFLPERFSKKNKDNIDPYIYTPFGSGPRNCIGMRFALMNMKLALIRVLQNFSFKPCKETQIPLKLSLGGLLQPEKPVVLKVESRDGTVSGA
Sequence of CYP3A4 (P08684 whole entry): as above

Drug metabolism (Cytochrome P450 3A4 [1]): metabolite_detected
Drug metabolism (Cytochrome P450 3A4 [2]): metabolite_detected
Drug metabolism (Cytochrome P450 3A4 [3]): metabolite_detected
SMILES: CC[C@H](C)n1ncn(-c2ccc(N3CCN(c4ccc(OC[C@@H]5CO[C@@](Cn6cncn6)(c6ccc(Cl)cc6Cl)O5)cc4)CC3)cc2)c1=O

Drug metabolism (Cytochrome P450 3A4 [1]): metabolite_detected
Drug metabolism (Cytochrome P450 3A4 [2]): metabolite_detected
Drug metabolism (Cytochrome P450 3A4 [3]): metabolite_detected
SMILES: CC[C@H](C)n1ncn(-c2ccc(N3CCN(c4ccc(OC[C@H]5CO[C@](Cn6cncn6)(c6ccc(Cl)cc6Cl)O5)cc4)CC3)cc2)c1=O

Drug metabolism (Cytochrome P450 3A4 [1]): metabolite_detected
Drug metabolism (Cytochrome P450 3A4 [2]): metabolite_detected
Drug metabolism (Cytochrome P450 3A4 [3]): metabolite_detected
SMILES: CC[C@@H](C)n1ncn(-c2ccc(N3CCN(c4ccc(OC[C@H]5CO[C@](Cn6cncn6)(c6ccc(Cl)cc6Cl)O5)cc4)CC3)cc2)c1=O

Drug metabolism (Cytochrome P450 3A4 [4]): metabolite_detected
Drug metabolism (Cytochrome P450 3A4 [5]): metabolite_detected
Drug metabolism (Cytochrome P450 3A4 [6]): metabolite_detected
Drug metabolism (Cytochrome P450 3A4 [7]): metabolite_detected
Drug metabolism (Cytochrome P450 3A4 [8]): metabolite_detected
Kcat (Cytochrome P450 3A4 [9]): 0.0042 s⁻¹
Kcat (Cytochrome P450 3A4 [10]): 0.0198 s⁻¹
SMILES: CC[C@H](C)n1ncn(-c2ccc(N3CCN(c4ccc(OC[C@H]5CO[C@@](Cn6cncn6)(c6ccc(Cl)cc6Cl)O5)cc4)CC3)cc2)c1=O

Kcat (Cytochrome P450 3A4 [9]): 0.0041 s⁻¹
Kcat (Cytochrome P450 3A4 [10]): 0.0183 s⁻¹
SMILES: CC[C@@H](C)n1ncn(-c2ccc(N3CCN(c4ccc(OC[C@H]5CO[C@@](Cn6cncn6)(c6ccc(Cl)cc6Cl)O5)cc4)CC3)cc2)c1=O

Kcat (Cytochrome P450 3A4 [9]): 0.0038 s⁻¹
Kcat (Cytochrome P450 3A4 [10]): 0.0214 s⁻¹
SMILES: CC[C@H](C)n1ncn(-c2ccc(N3CCN(c4ccc(OC[C@@H]5CO[C@](Cn6cncn6)(c6ccc(Cl)cc6Cl)O5)cc4)CC3)cc2)c1=O

Kcat (Cytochrome P450 3A4 [9]): 0.0032 s⁻¹
Kcat (Cytochrome P450 3A4 [10]): 0.0159 s⁻¹
SMILES: CC[C@@H](C)n1ncn(-c2ccc(N3CCN(c4ccc(OC[C@@H]5CO[C@](Cn6cncn6)(c6ccc(Cl)cc6Cl)O5)cc4)CC3)cc2)c1=O

Drug metabolism (Cytochrome P450 3A4 [11]): metabolite_detected
Drug metabolism (Cytochrome P450 3A4 [12]): metabolite_detected
Drug metabolism (Cytochrome P450 3A4 [13]): metabolite_detected
Drug metabolism (Cytochrome P450 3A4 [14]): metabolite_detected
Drug metabolism (Cytochrome P450 3A4 [15]): metabolite_detected
Drug metabolism (Cytochrome P450 3A4 [16]): metabolite_detected
Drug metabolism [17]: 1114 ng
Drug metabolism [18]: 429 ng
Drug metabolism [19]: 319 ng
Drug metabolism [20]: 87 ng
inhibition at 5 min, 15 µM (CYP3A4): < 50%
IC50 (Cytochrome P450 3A4 [21]): > 15 µM
Kd (Cytochrome P450 3A4 [22]): 12.8 µM
Drug metabolism (Cytochrome P450 3A4 [23]): metabolite_detected
SMILES: O=C(Cn1cncn1)c1ccc(Cl)cc1Cl

Drug metabolism (Cytochrome P450 3A4 [24]): metabolite_detected
Drug metabolism (Cytochrome P450 3A4 [25]): metabolite_detected
Drug metabolism (Cytochrome P450 3A4 [13]): metabolite_detected
SMILES: CCC(C)n1ncn(-c2ccc(N3CCN(c4ccc(OCC(O)C=O)cc4)CC3)cc2)c1=O (centres undefined)

Drug metabolism (Cytochrome P450 3A4 [24]): metabolite_detected
Drug metabolism (Cytochrome P450 3A4 [25]): metabolite_detected
Drug metabolism (Cytochrome P450 3A4 [13]): metabolite_detected
SMILES: CCC(C)n1ncn(-c2ccc(N3CCN(c4ccc(OCC(=O)CO)cc4)CC3)cc2)c1=O (centres undefined)

Drug metabolism (Cytochrome P450 3A4 [11]): metabolite_detected
Drug metabolism (Cytochrome P450 3A4 [12]): metabolite_detected
Drug metabolism (Cytochrome P450 3A4 [25]): metabolite_not_detected
Drug metabolism (Cytochrome P450 3A4 [23]): metabolite_detected
SMILES: CCC(C)n1ncn(-c2ccc(N3CCN(c4ccc(OCC(O)CO)cc4)CC3)cc2)c1=O (centres undefined)

Drug metabolism (Cytochrome P450 3A4 [1]): metabolite_detected
Drug metabolism (Cytochrome P450 3A4 [2]): metabolite_detected
Drug metabolism (Cytochrome P450 3A4 [3]): metabolite_detected
SMILES: CC[C@@H](C)n1ncn(-c2ccc(N3CCN(c4ccc(OC[C@@H]5CO[C@@](Cn6cncn6)(c6ccc(Cl)cc6Cl)O5)cc4)CC3)cc2)c1=O
